Where “and” joins values, the source holds several entries; their conditions need not be identical. Equal entries are not always repeated.
What was measured:
[1] = molecular target: Tubulin (Bos taurus, UniProt Q6B856+Q862L2+Q862F3); assay: Inhibitory activity against tubulin polymerization.; assay type: functional
How it was run: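 Bovine brain microtubule protein (1 mg/mL) in 0.1 M MES, 1 mM EGTA, 0.5 mM MgCl2, pH 6.8, with 5% DMSO final. Compound at 0.30–100 µM, held 30 min at 4 °C, then warmed to 37 °C with 1 mM GTP. Turbidity followed at 350 nm; the 30 min value is plotted against log concentration. IC50 by least squares, triplicate.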

[2] = system: P388; assay: Effective concentration to inhibit cell proliferation by 50% relative to untreated control cell after 72 hr of continuous exposure in P388/4.0 r-M cell line; assay type: functional, cell-based; settings: Mus musculus, P388, 72 h
[3] = system: P388; assay: Effective concentration to inhibit cell proliferation by 50% relative to untreated control cell after 72 hr of continuous exposure in P388 cell line; assay type: functional, cell-based; settings: Mus musculus, P388, 72 h
[4] = system: HCT-116; assay: Effective concentration to inhibit cell proliferation by 50% relative to untreated control cell after 72 hr of continuous exposure in HCT116-C9 cell line; assay type: functional, cell-based; settings: Homo sapiens, HCT-116, 72 h
[5] = system: HCT-116; assay: Effective concentration to inhibit cell proliferation by 50% relative to untreated control cell after 72 hr of continuous exposure in HCT116-C9 -C1cell line; assay type: functional, cell-based; settings: Homo sapiens, HCT-116, 72 h
[6] = Relative resistance value as the ratio of IC50 for the resistant cell line to that of parental cell line.; assay type: functional
How it was run: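 Ratio of MTT IC50 (72 h exposure) in the resistant subclone to that in the parental line: P388/4.0r-M versus P388, and HCT116-C9-C1 versus HCT116-C9. IC50s come from two triplicate runs each.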

IC50 [1] [nM] | IC50 [2] [nM] | IC50 [3] [nM] | IC50 [4] [nM] | IC50 [5] [nM] | Compound | Relative resistance [6]
2100 |  |  |  |  | COc1ccc(S(=O)(=O)Nc2cccc3cc(Cl)[nH]c23)cc1 | 
> 100000 |  |  |  |  | NS(=O)(=O)c1ccc(C(=O)Nc2cccc3c(Cl)c[nH]c23)cc1 | 
> 100000 | 590 | 610 | 210 | 29000 | NS(=O)(=O)c1ccc(S(=O)(=O)Nc2cccc3c(Cl)c[nH]c23)cc1 [INDISULAM] | 0.97 and 1.4

Further lines, the compound ahead of its results:

Compound | IC50 [1] [nM] | IC50 [2] [nM] | IC50 [3] [nM] | IC50 [4] [nM] | IC50 [5] [nM] | Relative resistance [6]
NS(=O)(=O)c1ccc(S(=O)(=O)Nc2cccc3cc[nH]c23)cc1 | > 100000 |  |  |  |  | 
COc1ccc(S(=O)(=O)Nc2cccc3c(Cl)c[nH]c23)cc1 | 9500 | 1200 | 1200 | 370 | 2200 | 
N#Cc1ccc(S(=O)(=O)Nc2cccc3c(Cl)c[nH]c23)cc1 | > 100000 |  |  |  |  | 
COc1ccc(S(=O)(=O)Nc2cccnc2Nc2ccc(O)cc2)cc1 [ABT-751] | 2200 | 15000 | 190 | 900 | 960 | 

— ChEMBL document CHEMBL1135639, “Array-based structure and gene expression relationship study of antitumor sulfonamides including N-[2-[(4-hydroxyphenyl)amino]-3-pyridinyl]-4-methoxybenzenesulfonamide and N-(3-chloro-7-indolyl)-1,4-benzenedisulfonamide” (J Med Chem, 2002)
